Bioassay records (PubChem)
Sampled rows, rich in hits. Any-hit rate of the full collection: about 1.7%.
HCV NS3 hel inh = HCV NS3 helicase inhibition; NS3 helicase DNA unwinding, Cy5 molecular beacon fluorescence; inhibition, % at 10.9 µM; 290,000 compounds, 0.56% hits;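 active = inhibition above the mean of all tested compounds plus 3 SD, set per campaign, cut at about 35% in these data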;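 note: 0% = DMSO wells and 100% = thioflavine S control wells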
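Compound dosing – single dose, 10.9 µM nominal final, DMSO 0.8% final · System – NS3 helicase fragment of HCV · Buffer or medium – MOPS pH 6.5, MgCl2, DTT, Tween20, BSA · Signal – Cy5 beacon fluorescence read at start and 1 h · Also added – annealed dual-labelled DNA beacon duplex, ATP-started · Schedule – 1 h at 25 °C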
EBV gp42 block = inhibitors of Epstein-Barr virus glycoprotein 42. Q1HVG2. inhibition, % (tested at 21.74 µM). AID 1085. Fluorescence polarization binding assay, mP read-out. 220,000 compounds, 0.42% hits; in the data active = inhibition above about 50%
Target sequence (Q1HVG2 whole entry, looked up): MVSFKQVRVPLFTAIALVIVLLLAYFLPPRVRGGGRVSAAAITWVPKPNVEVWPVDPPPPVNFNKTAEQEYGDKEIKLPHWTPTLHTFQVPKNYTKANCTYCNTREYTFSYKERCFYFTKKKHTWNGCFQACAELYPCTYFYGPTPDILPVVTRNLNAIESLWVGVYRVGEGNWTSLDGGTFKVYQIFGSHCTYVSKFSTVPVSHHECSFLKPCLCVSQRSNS
ZTA DNA inh = counter-screen for EBNA-1 inhibitors: inhibitors of Epstein-Barr virus ZTA | 320,000 compounds, 0.15% hits | inhibition, % at 11 µM | AID 2234 | P03206 | ZTA-DNA binding, fluorescence polarization; in the data active = inhibition above about 33%
Target sequence (P03206 whole entry, looked up): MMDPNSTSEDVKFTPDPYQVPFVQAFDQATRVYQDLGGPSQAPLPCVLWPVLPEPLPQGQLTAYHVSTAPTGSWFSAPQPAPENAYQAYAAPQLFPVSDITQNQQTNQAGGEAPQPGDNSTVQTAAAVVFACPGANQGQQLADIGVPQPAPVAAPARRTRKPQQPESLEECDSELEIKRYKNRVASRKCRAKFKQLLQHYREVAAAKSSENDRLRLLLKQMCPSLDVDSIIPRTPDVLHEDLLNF
MEX-5 binding = C. elegans MEX-5 TCR-2 RNA binding activity; MEX-5/FITC-TCR2 RNA binding, fluorescence polarization; hits give low values; activity score (negative = inhibition of binding), % at 10 µM; 300,000 compounds, 0.38% hits;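 active = inhibition past about -25% in most replicates, and total fluorescence under double the plate's negative control median, limit read from the data; inconclusive = replicates evenly split on the limit, or fluorescence at least double controls; inactive = too little inhibition in most replicates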;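 note: 0% = DMSO and -100% = 5 µM competing unlabeled TCR2 RNA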
EBNA-1 inh = blocks EBNA-1 binding to DNA; inhibition, % at 14.8 µM; 300,000 compounds, 0.34% hits; AID 1950; EBNA-1 DNA binding, fluorescence polarization; in the data active = inhibition above about 28%
core dimer inh = blocks dimerization of HCV core protein; AID 1899; 300,000 compounds, 0.33% hits; TR-FRET GST/Flag-core106 dimerization, 1536-well; inhibition, % at 5 µM;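 active = inhibition above the mean of all tested compounds plus 3 SD, set per screening campaign, cut at about 45% in these data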
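System – GST-tagged and Flag-tagged HCV core protein residues 1-106 · Repeats – one well for each compound · Technique – TR-FRET 671 and 617 nm emission · Doses – one concentration, 5 µM, in 0.5% DMSO · Times – 4 h, 22.5 °C incubation · Also added – Eu donor and XL665 acceptor anti-tag antibodies · Measure – percent inhibition of core106 dimerization signal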
Numbers without * were called inactive; i = inactive; ? = inconclusive; nt = no result shown.

SMILES	HCV NS3 hel inh	EBV gp42 block	ZTA DNA inh	MEX-5 binding	EBNA-1 inh	core dimer inh
COc1c(O)cccc1[C@H](O)C1CCN(CCc2ccc(F)cc2)CC1	nt	nt	16	-39*	-1	10
O=C(Nc1ccc2c(c1)OCCO2)c1cnn(-c2ccccc2)n1	nt	nt	9	nt	nt	nt
O=C(CSc1nc2ccccc2c(=O)n1-c1ccccc1)c1c[nH]c2ccccc12	5	-23	-2	-1	37*	-6
O=C(Cn1c(-c2ccccc2Cl)nc2ccccc21)Nc1cccc(Cl)c1	7	13	3	-1	5	3
Cc1cccc(C)c1-n1cccc1/C=C1/C(=N)N2C(=NC1=O)SN=C2S(C)(=O)=O	-4	10	16	-1	9	25
N#CC1=C(N)OC2=C(CC/C2=C\c2ccc(F)cc2)C1c1ccc(F)cc1 (stereo unspecified)	23	61*	9	-2	5	52*
COc1ccccc1CC(=O)Nc1ccc(S(=O)(=O)N2CC(C)CC(C)C2)cc1 (stereo unspecified)	nt	nt	-4	nt	nt	nt
CCOc1ncccc1C(=O)OCC(=O)N(CC(C)C)C1CCS(=O)(=O)C1 (stereo unspecified)	2	-13	-5	1	-17	0
CNC(=O)COC(=O)c1ccc(NC(=O)CC#N)cc1	-1	-21	12	-1	-9	-5
COc1cccc(C(=O)NCC2CCN(c3ccc(S(=O)(=O)N4CCOCC4)cc3)CC2)c1	0	-15	5	-30*	-2	-6
CSc1nc(N(CCO)CCO)c2sc3nc(-c4ccco4)c4c(c3c2n1)CCC4	32	56*	nt	1	nt	nt
O=C1C(=Cc2cccn2-c2ccc(O)cc2)C(=O)c2ccccc21	12	82*	0	0	25	61*
COc1ccc2nc3cc(Cl)ccc3c(Nc3cc(CN4CCCC4)c(O)c(CN4CCCC4)c3)c2n1	-44	nt	-19	-36*	2	-42
Cc1cc(C)c2nc(-c3ccccn3)cc(C(=O)NCc3ccco3)c2c1	19	7	15	-2	0	69*
CC(=O)Nc1cccc(Oc2ccc3c(c2)C(=O)NC3=O)c1	7	nt	2	4	-11	-1
CC(C)(C)c1ccc(C(=O)NC(=S)NCc2ccco2)cc1	15	nt	4	1	9	0
O=C1CCC/C1=c1\s/c(=C\c2cccnc2)c(=O)n1-c1ccccc1	-2	-22	-8	-26*	-7	2
COc1ccccc1CCC(=O)OCc1csc(CC(=O)Nc2ccccc2C)n1	-2	nt	0	-27*	-6	9
N#CC1=C(N)Oc2c(ccc3ccccc23)C1c1ccsc1 (stereo unspecified)	14	13	15	-4	-21	71*
O=C(/C(=C(\[O-])c1ccccc1)[n+]1ccc2ccccc2c1)c1ccc([N+](=O)[O-])cc1	12	-6	8	0	1	-5
Cc1cccnc1NC(=O)CCCNC(=O)c1ccc(Cl)cc1	nt	nt	0	-1	0	-2
O=C(O)[C@H]1CCCC[C@H]1C(=O)Nc1ccc(S(=O)(=O)N2CCOCC2)cc1	-2	nt	-2	0	8	-14
CC(C)(C)c1nnc2sc(SC/C(O)=C(\C#N)c3nc4ccccc4[nH]3)nn2c1=O	1	-6	-1	-4	9	60*
COc1ccccc1CN1C(=O)[C@@H]2C(CCC(N)=O)NC3(C(=O)Nc4c3ccc(Cl)c4C)[C@@H]2C1=O (stereo partly specified)	1	-18	-11	0	-2	19
O=c1/c(=C/c2cn(-c3ccccc3)nc2-c2ccc(F)cc2)sc2nc3ccccc3n12	-1	-34	nt	nt	nt	nt
SMILES	HCV NS3 hel inh	EBV gp42 block	ZTA DNA inh	MEX-5 binding	EBNA-1 inh	core dimer inh
Cc1cccc2cc3c(nc12)SC(=NCC1CCCO1)N(Cc1ccco1)C3 (stereo unspecified)	19	-24	-1	1	13	79*
COc1cccc(C(=O)O[C@@H]2[C@H](Cc3ccccc3)NS(=O)(=O)[C@H]3C[C@@H]4C=C[C@]23O4)c1	nt	nt	7	nt	nt	nt
O=C1SC(SCc2ccccc2Cl)=N/C1=C\c1ccc(C(=O)O)cc1	6	-2	-3	-41*	-14	12
NC(=O)c1snnc1-c1ccccc1	6	-14	4	-29*	4	-7
C#Cc1cccc(C(=O)N2CCCC(C(=O)c3ccc(OC)cc3C)C2)c1 (stereo unspecified)	-1	nt	1	-1	14	-3
COc1cc(C(CC(=O)N2CCCC2)c2c(OC)cc(OC)c3ccc(=O)oc23)cc(OC)c1OC (stereo unspecified)	nt	-12	14	-39*	-5	4
C=CCN1C=C2C(=O)C(C)(OC(=O)CCC(=O)OC)C(=O)C(Br)=C2C=C1c1ccc(OC)cc1 (stereo unspecified)	nt	28	20	-28*	7	10
COc1ccc(S(=O)(=O)Nc2cccc(S(=O)(=O)N3CCCCCC3)c2)cc1	-2	-17	0	1	6	2
COc1ccc(C2=CC3=C(Br)C(=O)C(C)(OC(=O)c4cccs4)C(=O)C3=CO2)cc1 (stereo unspecified)	nt	nt	11	-34*	-4	5
CCCCN(C(=O)c1ccc([N+](=O)[O-])o1)c1c(N)n(CC(C)C)c(=O)[nH]c1=O	nt	nt	15	-28*	3	5
Cc1ccc(-c2nn(-c3ccccc3)cc2/C=N/NC(=O)c2ccc(Br)o2)cc1	5	-6	5	-1	2	49*
CCOC(=O)C1=C(CSc2nc3c(cc2C#N)CN(C)CC3)OC(N)=C(C#N)C1c1ccncc1 (stereo unspecified)	-59	6	0	-51*	-3	5
Cc1ccc(C)n1-c1cccc(N)c1	1	-10	-7	-4	7	64*
O=C(N/N=C/c1ccc(O)cc1O)c1ccc(CN2C(=O)c3cccc4cccc2c34)cc1	-2	11	-30	-6	10	54*
Cc1ccc(-c2cc(C(=O)NCc3ccco3)c3ccccc3n2)o1	22	22	-13	0	-14	66*
S=c1nc(Cc2ccc(Cl)cc2)[nH]c2ccccc12	-2	-16	-3	-2	9	54*
COc1ccc(/C=N/NC(=O)c2c([N+](=O)[O-])c(C)nn2C)cc1	1	-8	-4	-3	-4	-5
CN1CCc2cc3c(c4c2[C@H]1[C@H](O)c1ccccc1-4)OCO3	17	59*	-5	-84*	-11	-11
Cc1cccc(C)c1NS(=O)(=O)c1ccc(-c2cnc(C3CC3)o2)cc1	1	nt	-5	0	5	-8
CCc1ccc(S(=O)(=O)/N=C2\C=C(NS(=O)(=O)c3ccccc3)C(=O)c3ccccc32)cc1	-7	nt	nt	1	nt	nt
COC(=O)c1sc(N2C(=O)C(=O)/C(=C(/O)c3ccc(C)cc3)C2c2ccco2)nc1C (stereo unspecified)	27	-17	11	-4	-3	9
O=C(O)c1ccc(CN2C(=O)c3cccc4c([N+](=O)[O-])ccc(c34)C2=O)cc1	20	nt	nt	-6	nt	nt
